Pf Dd2 inh: P. falciparum Dd2 growth inhibition; activity change, % at 10 µM; AID 1159554; SYBR Green, 72 h; hits give low values; actives 2.3% (n = 94,000); in the data active = activity change below about -80%; inconclusive = no clear call, values can overlap the other calls
GASC1 inh: KDM4C (human) demethylase inhibition; GST-KDM4C 2-372, H3K9me3 peptide, LANCE TR-FRET; inhibition, % at 12.5 µM; actives 0.15% (n = 96,000); AID 720574;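 active = mean replicate inhibition above about 25%, with at least 55% of replicates also reaching it, limit read from the data, passing the limit was not always enough; inconclusive = only one of those two conditions met; inactive = neither condition met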
Target sequence (Q9H3R0 2-372 limits assumed): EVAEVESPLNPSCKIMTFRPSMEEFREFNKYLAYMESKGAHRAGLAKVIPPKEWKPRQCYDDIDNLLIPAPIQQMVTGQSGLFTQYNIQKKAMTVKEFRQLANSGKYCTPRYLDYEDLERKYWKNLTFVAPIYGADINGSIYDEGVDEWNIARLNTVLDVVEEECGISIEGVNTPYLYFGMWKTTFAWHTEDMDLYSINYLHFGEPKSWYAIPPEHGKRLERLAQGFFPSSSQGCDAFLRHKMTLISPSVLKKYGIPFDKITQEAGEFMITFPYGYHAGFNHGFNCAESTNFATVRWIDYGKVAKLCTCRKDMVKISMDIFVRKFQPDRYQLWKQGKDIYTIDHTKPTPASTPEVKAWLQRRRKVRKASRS
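Material: N-terminal GST-fused human GASC-1 (KDM4C) fragment, residues 2-372. Input: 10 nM enzyme. Incubation: enzyme reaction 30 min, then detection 60 min, both room temperature. Doses: one test concentration per compound. Read-out basis: inhibition from TR-FRET ratio decrease. Detection: LANCE TR-FRET, excitation 340 nm, emissions 618 and 671 nm.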
IDH1 R132H inh: IDH1 R132H (human) inhibition. actives 0.18% (n = 70,000). AID 624101. IDH1 R132H reductase, diaphorase/resazurin fluorescence, 60 min. O75874. inhibition, % at 10 µM; in the data active = inhibition above about 34%; inconclusive = no clear call, values can overlap the other calls; inactive = below about 11%
T cruzi growth-1: inhibitors of T. cruzi proliferation | T. cruzi beta-gal in NIH3T3, GalScreen luminescence, 90 h | inhibition, % at 8.34 µM | actives 5.9% (n = 77,000) | AID 624255;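 active = mean inhibition above about 93%, with at least 55% of replicates each passing it, limit read from the data, passing the limit was not always enough; inconclusive = only one of those two conditions holds; inactive = neither condition holds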
T cruzi growth-2: inhibitors of T. cruzi proliferation | actives 72% (n = 5,600) | shares compounds with T cruzi growth-1 | inhibition, % at 8.35 µM | T. cruzi beta-gal in NIH3T3, GalScreen luminescence, 90 h;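 active = mean replicate inhibition above about 95% and at least 55% of replicates individually reaching it, limit read from the data; inconclusive = only one of the two criteria is met; inactive = neither criterion is met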
T cruzi growth-3: inhibitors of T. cruzi proliferation. shares compounds with T cruzi growth-1. T. cruzi beta-gal in NIH3T3, GalScreen luminescence, 90 h. inhibition, % at 2.09 µM. actives 21% (n = 5,600);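 active = mean inhibition above about 95%, with at least 55% of replicates also reaching it, limit read from the data; inconclusive = meets just one of the two conditions; inactive = meets neither condition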
3T3 cytotox: kills mouse NIH/3T3 fibroblasts; shares compounds with T cruzi growth-1; AID 651742; actives 14% (n = 5,600); NIH/3T3 viability, CellTiter-Glo ATP luminescence, 90 h; cytotoxicity (signal decrease), % at 8.35 µM;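 active = mean signal decrease across replicates above about 35% based on untreated-well scatter, with enough replicates individually passing, limit read from the data; inconclusive = no rule stated though some were filed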
3T3 cytotox 2: kills mouse NIH/3T3 fibroblasts | NIH/3T3 viability, CellTiter-Glo ATP luminescence, 90 h | actives 56% (n = 5,600) | shares compounds with T cruzi growth-1 | AID 651744 | inhibition, % at 24.9 µM;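 active = mean loss of cell viability signal at or above a set limit, and enough replicates individually reaching it; inconclusive = meets only the mean limit or only the replicate share; inactive = meets neither condition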
Hits are given with their value; – = inactive; ? = inconclusive; · = no result shown. An excerpt weighted towards active compounds, which were near 5.8% of everything screened.

SMILES | Pf Dd2 inh | GASC1 inh | IDH1 R132H inh | T cruzi growth-1 | T cruzi growth-2 | T cruzi growth-3 | 3T3 cytotox | 3T3 cytotox 2
C[C@H]1CN([C@@H](C)CO)C(=O)c2cc(NS(=O)(=O)c3ccc(F)cc3)ccc2O[C@@H]1CN(C)S(=O)(=O)c1ccc(Cl)cc1 | – | – | – | – | · | · | · | ·
O=S(=O)(Nc1ncccn1)c1ccc(NS(=O)(=O)c2cc(Cl)ccc2Cl)cc1 | · | · | – | · | · | · | · | ·
CCc1csc(N2[C@@H](C#N)[C@@H](c3ccc(-c4ccc(F)cc4)cc3)[C@@H]2CO)n1 | – | – | · | 97.6 | 97.8 | – | 48.6 | 83.1
Cc1ccc(S(=O)(=O)Nc2ccc3c(c2)C(=O)N([C@@H](C)CO)C[C@@H](C)[C@H](CN(C)S(=O)(=O)c2ccccc2)OCCCC[C@H](C)O3)cc1 | – | – | · | – | · | · | · | ·
CC(=O)N1CC[C@@H]2[C@@H](CO)Nc3ccc(-c4ccccc4)cc3[C@@H]21 | – | – | · | – | · | · | · | ·
C[C@@H]1CCCCO[C@H](CN(C)C(=O)Nc2ccc(F)cc2)[C@H](C)CN([C@@H](C)CO)C(=O)c2cc(NC(=O)Cc3ccccc3)ccc2O1 | -81.8 | – | – | 103.4 | 103.8 | – | – | –
CCOC(=O)c1c(NC(=O)c2ccc(C)c(S(=O)(=O)N3CCOCC3)c2)sc2c1CCC2 | · | · | – | · | · | · | · | ·
O=C(C[C@H]1C=C[C@H](NC(=O)NC2CCCCC2)[C@@H](CO)O1)NCc1ccc(Cl)cc1 | – | – | – | – | · | · | · | ·
C[C@@H]1CCCCO[C@@H](CN(C)Cc2ccc(C(F)(F)F)cc2)[C@H](C)CN([C@@H](C)CO)C(=O)c2cc(NC(=O)C3CCCCC3)ccc2O1 | – | – | – | 114 | 102 | 112 | – | –
O=C(C[C@@H]1CC[C@@H]2[C@H](COC[C@H](O)CN2C(=O)c2cnccn2)O1)N1CCN(c2ccccc2)CC1 | – | – | · | – | · | · | · | ·
CN(C)C(=O)c1cccc(-c2ccc3c(c2)[C@H]2[C@H](CCN2C(=O)C2CCCC2)[C@@H](CO)N3)c1 | – | – | · | · | · | · | · | ·
C[C@@H]1CN([C@H](C)CO)C(=O)Cc2cc(NC(=O)Nc3ccc4c(c3)OCO4)ccc2O[C@H]1CN(C)Cc1ccc(C(=O)Nc2ccccc2N)cc1 | – | – | – | – | · | · | · | ·
Cc1ccc(S(=O)(=O)Nc2ccc3c(c2)C(=O)N([C@@H](C)CO)C[C@@H](C)[C@H](CN(C)C(=O)Nc2ccc(C(F)(F)F)cc2)OCCCC[C@@H](C)O3)cc1 | – | – | – | 100 | 102 | 113 | – | 36
C[C@@H]1CCCCO[C@@H](CN(C)C(=O)Nc2cccc3ccccc23)[C@H](C)CN([C@H](C)CO)C(=O)c2cc(NC(=O)Cc3ccccc3)ccc2O1 | -87 | – | – | 98 | 102 | 109 | – | –
Cc1ccc(S(=O)(=O)Nc2ccc3c(c2)C(=O)N([C@@H](C)CO)C[C@@H](C)[C@H](CN(C)S(=O)(=O)c2ccccc2)OCCCC[C@@H](C)O3)cc1 | – | – | – | 105 | 106 | – | – | –
C[C@H]1CN([C@@H](C)CO)C(=O)c2cc(NC(=O)Nc3ccc4c(c3)OCO4)ccc2O[C@H]1CN(C)Cc1ccc(Oc2ccccc2)cc1 | – | – | – | 117 | 109 | – | – | 41
CCC(=O)N1C[C@H]2[C@@H](c3ccccc31)[C@@H](CO)N2Cc1cc(F)ccc1F | – | – | · | – | · | · | · | ·
Cc1ccc(-c2ccc3c(c2)O[C@H](CN(C)Cc2ccncc2)[C@@H](C)CN([C@H](C)CO)S3(=O)=O)cc1 | -90 | – | – | 122 | 99 | 103 | 75 | 105
C[C@@H]1CN([C@H](C)CO)S(=O)(=O)c2ccc(C#Cc3ccccc3F)cc2O[C@@H]1CN(C)C(=O)Cc1ccccc1 | – | · | – | 121 | 97 | 99 | – | 102
CCNC(=O)Nc1ccc2c(c1)C(=O)N(C)[C@H]1CC[C@@H](CC(=O)NC3CCCCC3)O[C@@H]1CO2 | – | – | · | – | · | · | · | ·
C[C@@H]1CN([C@@H](C)CO)C(=O)Cc2cc(N(C)C)ccc2O[C@@H]1CN(C)Cc1ccc(C(F)(F)F)cc1 | – | – | – | – | · | · | · | ·
COc1ccccc1-c1cnc2c(c1)C(=O)N([C@H](C)CO)C[C@@H](C)[C@@H](CN(C)Cc1cccc(F)c1)O2 | – | – | – | – | · | · | · | ·
O=C(C[C@H]1CC[C@@H](NC(=O)c2ccncc2)[C@@H](CO)O1)NCC1CCCCC1 | – | – | – | – | · | · | · | ·
CNC[C@@H]1Oc2ncc(C#CCC3CCCC3)cc2C(=O)N([C@H](C)CO)C[C@H]1C | – | – | – | ? | 109 | ? | – | 106
O=C(CC1CC1)N1CC2(C1)[C@H](c1ccccc1)[C@H](CO)N2C(=O)c1cnccn1 | – | – | · | · | · | · | · | ·
SMILES | Pf Dd2 inh | GASC1 inh | IDH1 R132H inh | T cruzi growth-1 | T cruzi growth-2 | T cruzi growth-3 | 3T3 cytotox | 3T3 cytotox 2
Cc1ccc(S(=O)(=O)Nc2ccc3c(c2)C(=O)N([C@H](C)CO)C[C@@H](C)[C@@H](CN(C)C(=O)Nc2cccc4ccccc24)OCCCC[C@@H](C)O3)cc1 | -86 | – | – | 108 | 102 | 102 | – | –
C[C@@H]1CN([C@H](C)CO)C(=O)c2cccc(NC(=O)C3CCCCC3)c2O[C@@H]1CN(C)C(=O)Nc1ccccc1 | – | – | · | – | · | · | · | ·
C[C@@H]1CN([C@H](C)CO)S(=O)(=O)c2ccc(C#CCN(C)C)cc2O[C@@H]1CN(C)Cc1ccccc1 | – | – | – | – | · | · | · | ·
CN1c2ccc(-c3ccc(F)cc3)cc2[C@@H]2[C@@H](CCN2C(=O)C2CCOCC2)[C@H]1CO | – | – | · | 104.9 | 104.7 | – | – | –
Cc1noc(C)c1NC(=O)Nc1cccc2c1O[C@@H](CN(C)S(C)(=O)=O)[C@@H](C)CN([C@@H](C)CO)C2=O | – | – | · | · | · | · | · | ·
O=C(CN1CCOCC1)N1CCCCN2[C@H](CO)[C@@H](c3ccc(/C=C/c4ccccc4)cc3)[C@@H]2C1 | – | – | · | – | · | · | · | ·
C[C@@H]1CCCCO[C@@H](CN(C)Cc2ccc(C(=O)O)cc2)[C@@H](C)CN([C@H](C)CO)C(=O)c2cc(NC(=O)C3CCCCC3)ccc2O1 | – | – | – | – | · | · | · | ·
COC(=O)C[C@@H]1CC[C@@H]2[C@@H](COc3ccc(NS(=O)(=O)c4ccccc4Cl)cc3C(=O)N2C)O1 | · | – | · | – | · | · | · | ·
N#Cc1cccc(-c2ccc([C@H]3[C@@H](CO)N4CCCCN(Cc5ccccc5F)C[C@@H]34)cc2)c1 | – | – | · | 99 | 104 | – | – | 97

From PubChem BioAssay
